Data from paper PMC4470787 (Clinical cancer research : an official journal of the …, 2015).
“Also recorded” adds a separate entry of the source.

Legend:
[1] = system: pS6RP, p4EBP1 (Thr37/46), pAkt (Ser473); type: in vivo, human; conditions: 5 of 8 tested samples; 24 h after first dose; both 5 mg and 10 mg dose levels
[2] = system: mTOR targets (S6RP pS235-S236, S6RP pS240-S244, 4EBP1) and Akt; test: Reverse phase protein array; type: in vivo, human
Summary of the method: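 Peripheral blood proteins from 10 patients (3 on 5 mg/day, 7 on 10 mg/day everolimus) were lysed as for western blots, taken before (C1D0) and 24 h after (C1D1) the first dose. The reverse phase protein array probed mTOR pS2448, p70S6K pT389, S6RP pS235-S236 and pS240-S244, 4EBP1 pS65 and pT37-T46, and Akt pS473 and pT308. Phospho/total ratios were compared between days 0 and 1.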

[3] = system: relapsed/refractory acute lymphoblastic leukemia; test: Phase I/II study: response and survival with everolimus plus HyperCVAD; type: in vivo, human
[4] = system: patients with relapsed or refractory hematologic malignancies; conditions: phase I study at UT/MDACC; cited from earlier work
[5] = system: mTOR-sensitive, inflammation-associated and miR-21 target gene sets; type: in vivo, human
Summary of the method: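 Peripheral blood was sampled from 5 patients before (C1D0) and 24 h after (C1D1) the first oral everolimus dose. RNA was TRIzol-extracted, isopropanol-precipitated and 70% ethanol-washed, accepted at integrity number >7, and amplified/biotinylated via oligo(dT) reverse transcription and T7 transcription with biotin-UTP. It was hybridised to HumanHT-12 v4 bead chips and analysed by gene set enrichment analysis.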

[6] = Everolimus whole blood pharmacokinetics; type: in vivo, human
Summary of the method: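 Patients with relapsed/refractory ALL took oral everolimus (5 or 10 mg/day, continuous from Cycle 1 Day 0) with HyperCVAD. Whole blood was collected in EDTA tubes 1, 2, 5, 8 and 24 h post-dose on Days 1 and 15 of Cycles 1 and 2 and held at 4°C. Drug levels were measured by validated HPLC-MS/MS with sirolimus internal standard. Cmax, Tmax, t1/2, Ke, CL, AUC0-∞ and V came from non-compartmental analysis.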

[7] = system: patients with relapsed/refractory acute lymphoblastic leukemia
[8] = 1 of 24 patients, everolimus with HyperCVAD
[9] = all 24 patients, everolimus with HyperCVAD
[10] = patients in first salvage, everolimus with HyperCVAD
[11] = patients in second salvage and beyond, everolimus with HyperCVAD

CO[C@H]1C[C@@H]2CC[C@@H](C)[C@@](O)(O2)C(=O)C(=O)N2CCCC[C@H]2C(=O)O[C@H]([C@H](C)C[C@@H]2CC[C@@H](OCCO)[C@H](OC)C2)CC(=O)[C@H](C)/C=C(\C)[C@@H](O)[C@@H](OC)C(=O)[C@H](C)C[C@H](C)/C=C/C=C/C=C/1C [everolimus]
samples with reduced phosphorylation of S6RP (western blot) [1]: 62% | phosphorylation of S6RP pS235-S236 (RPPA) ([2]; 10 patients, 1-sided paired t-test P=0.007): inhibited phosphorylation | phosphorylation of S6RP pS240-S244 (RPPA) ([2]; 10 patients, 1-sided paired t-test P=0.01): inhibited phosphorylation | phosphorylation of 4EBP1, Akt, or other proteins ([2]; 24 h after first dose): No significant decreases; also recorded: No statistically significant differences | phosphorylation of S6RP at pS235-S236 and pS240-S244 sites ([2]; everolimus 5 mg/day, RPPA and western blot): sufficiently blocked | degree of inhibition of proteins or phosphorylated forms, 5 mg/day vs 10 mg/day ([2]; including Akt targets cyclin D1, FOXO3A, PRAS40 and Mcl-1): did not differ | patients with elevation of PTEN levels by RPPA ([2]; of 10 patients with serial analysis): Five | CR without platelet recovery (CRp) [3, 8]: 4% | CR without recovery of counts (CRi) [3, 8]: 4% | partial response (PR) ([3]; 2 of 24 patients, everolimus with HyperCVAD): 8% | response in T-ALL patients ([3]; 5 of 10 heavily pretreated T-ALL patients, everolimus with HyperCVAD): 50% | response in B-ALL patients ([3]; 5 of 13 patients (all CR), everolimus with HyperCVAD): 39% | complete remission (CR) ([3]; 6 of 24 patients, everolimus with HyperCVAD): 25% | response (CR/CRp) in first salvage ([3]; 7 of 11 patients, everolimus with HyperCVAD): 64% | responses beyond second salvage ([3]; 10 patients, everolimus with HyperCVAD): no responses | median OS ([3]; B-ALL patients, everolimus with HyperCVAD): 23 weeks | median OS ([3]; T-ALL patients, everolimus with HyperCVAD): 23 weeks | overall response rate (CR+CRp+CRi) [3, 9]: 33% | response noted (including PR) [3, 9]: 41% | no detectable MRD at response (multiparametric flow cytometry) ([3]; among patients who achieved CR/CRp/CRi): 5 of the 8 | CRi in second salvage ([3]; everolimus with HyperCVAD): 1 of 3 | median EFS [3, 10]: 22 weeks | median OS [3, 10]: 29 weeks | median EFS [3, 11]: 7 weeks | median OS [3, 11]: 15 weeks | complete cytogenetic response ([3]; responders with abnormal cytogenetics at diagnosis): 3 patients | tolerability of single-agent everolimus [4]: well tolerated at a dose of 10 mg daily | expression of mTOR-sensitive genes induced by overexpression of Akt (GSEA) ([5]; 5 patients, C1D0 vs C1D1): significantly reduced | inflammation-associated genes (TNF, EGF, IL-6 induced) (GSEA) ([5]; 5 patients, C1D0 vs C1D1): similarly reduced | target genes of miR-21 (GSEA) ([5]; 5 patients, C1D0 vs C1D1): increased | patient samples with increased PTEN expression (microarray) ([5]; P=0.016): 4 of the 5 | AUC and Cmax at steady state (C1D15 and C2D0) versus literature ([6]; 10-mg/day dose): higher than in previous published studies | trough levels of everolimus, association ([6]; in vivo): not associated with response or toxicity | AUC and Cmax between everolimus 5 mg/day and 10 mg/day ([6]; whole blood): dose-proportional | Cardiac: Pericardial effusion, G1/2 ([7]; human, in vivo): 0 N (%) | Cardiac: Pericardial effusion, G3/4 ([7]; human, in vivo): 2 (8) N (%) | Cardiac: Tachycardia, G1/2 ([7]; human, in vivo): 3 (13) N (%) | Cardiac: Tachycardia, G3/4 ([7]; human, in vivo): 1 (4) N (%) | Constitutional: Fatigue, G1/2 ([7]; human, in vivo): 13 (54) N (%) | Constitutional: Fatigue, G3/4 ([7]; human, in vivo): 0 N (%) | Constitutional: Headache, G1/2 ([7]; human, in vivo): 6 (25) N (%) | Constitutional: Headache, G3/4 ([7]; human, in vivo): 4 (17) N (%) | Gastrointestinal: Diarrhea, G1/2 ([7]; human, in vivo): 8 (33) N (%) | Gastrointestinal: Diarrhea, G3/4 ([7]; human, in vivo): 2 (8) N (%) | Gastrointestinal: Nausea, G1/2 ([7]; human, in vivo): 9 (38) N (%) | Gastrointestinal: Nausea, G3/4 ([7]; human, in vivo): 0 N (%) | Infection (one or more), G1/2 ([7]; human, in vivo): 0 N (%) | Infection (one or more), G3/4 ([7]; human, in vivo): 23 (96) N (%) | Metabolic: ALT/AST, G1/2 ([7]; human, in vivo): 14 (58) N (%) | Metabolic: ALT/AST, G3/4 ([7]; human, in vivo): 7 (29) N (%) | Metabolic: Bilirubin, G1/2 ([7]; human, in vivo): 14 (58) N (%) | Metabolic: Bilirubin, G3/4 ([7]; human, in vivo): 2 (8) N (%) | Metabolic: Hyperglycemia, G1/2 ([7]; human, in vivo): 7 (29) N (%) | Metabolic: Hyperglycemia, G3/4 ([7]; human, in vivo): 12 (50) N (%) | Mucositis/stomatitis, G1/2 ([7]; human, in vivo): 10 (42) N (%) | Mucositis/stomatitis, G3/4 ([7]; human, in vivo): 3 (13) N (%) | Pulmonary: Dyspnea, G1/2 ([7]; human, in vivo): 1 (4) N (%) | Pulmonary: Dyspnea, G3/4 ([7]; human, in vivo): 1 (4) N (%) | Pulmonary: Pleural effusions, G1/2 ([7]; human, in vivo): 1 (10) N (%) | Pulmonary: Pleural effusions, G3/4 ([7]; human, in vivo): 2 (8) N (%) | Renal: Renal insufficiency, G1/2 ([7]; human, in vivo): 0 N (%) | Renal: Renal insufficiency, G3/4 ([7]; human, in vivo): 4 (17) N (%) | Renal: Urinary retention, G1/2 ([7]; human, in vivo): 1 (4) N (%) | Renal: Urinary retention, G3/4 ([7]; human, in vivo): 0 N (%) | incidence of grade 3/4 hyperglycemia ([7]; human, in vivo): 50% | myelosuppression and neutropenia ([7]; human, in vivo): occurred in all 24 patients | maximum tolerated dose (MTD) of everolimus ([7]; in combination with HyperCVAD, 3+3 design): 5 mg/day | DLT at dose level 0 ([7]; in vivo): no documented first or second cycle DLT | pneumonitis ([7]; in vivo): No documented cases
